Screening data (PubChem)
Most compounds without a hit are left out; they make up all but 2.3% or so of the library.
EBV gp42 block: Epstein-Barr virus gp42 inhibitors, primary screen, biochemical, uHTS, fluorescence polarization. Fluorescence polarization binding assay, mP read-out. AID 1085, 2008. Glycoprotein 42 (Epstein-Barr virus (strain AG876)), Q1HVG2. 220,000 compounds, 0.42% hits. inhibition, % (tested at 21.74 µM); in the data active means inhibition above about 50%
Target sequence (Q1HVG2 whole entry, looked up): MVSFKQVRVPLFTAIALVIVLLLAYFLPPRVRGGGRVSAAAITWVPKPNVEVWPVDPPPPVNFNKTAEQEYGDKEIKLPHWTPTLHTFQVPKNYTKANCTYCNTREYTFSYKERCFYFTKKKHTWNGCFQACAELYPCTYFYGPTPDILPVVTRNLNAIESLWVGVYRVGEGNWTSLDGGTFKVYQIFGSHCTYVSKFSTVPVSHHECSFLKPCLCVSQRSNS
core dimer inh: inhibitors of HCV core protein dimerization, primary screen, biochemical, TR-FRET, high-throughput. TR-FRET GST/Flag-core106 dimerization, 1536-well. inhibition, % at 5 µM. 300,000 compounds, 0.33% hits;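 active means inhibition above the mean of all tested compounds plus 3 SD, set per screening campaign, cut at about 45% in these data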
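Assay system: GST-tagged and Flag-tagged HCV core protein residues 1-106 / Times: compound-protein-antibody incubation 4 h at 22.5 °C / Signal: time-resolved FRET, ex 340 nm, em 617 and 671 nm / Evaluation: % inhibition based on acceptor/donor emission ratio / Benchmarks: wells lacking GST-core106 and wells with excess unlabelled core106 / Repeats: singlicate, one well per compound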
NS3 helicase inh: inhibitors of HCV NS3 helicase, primary screen, biochemical, Cy5 molecular beacon fluorescence. Hepatitis C virus NS3 helicase. NS3 helicase DNA unwinding. inhibition, % at 10.9 µM. 290,000 compounds, 0.56% hits;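 active means inhibition above the mean of all tested compounds plus 3 SD, set per campaign, cut at about 35% in these data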;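 further: 0% = DMSO wells and 100% = thioflavine S control wells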
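Control set: DMSO versus 110 µM thioflavine S; Material: NS3 helicase fragment of HCV; Measured by: Cy5 fluorescence at 0 and 60 min, beacon hairpin quenching; Read-out basis: percent inhibition from t60/t0 fluorescence ratio; Times: reaction time 60 min, 25 °C; Repeats: single replicate; Compound dosing: single dose, 10.9 µM nominal final, DMSO 0.8% final.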
EBNA-1 inhibitor: EBNA-1 DNA-binding inhibitors, primary screen, biochemical, fluorescence polarization | inhibition, % at 14.8 µM | 300,000 compounds, 0.34% hits | AID 1950, 2009; in the data active means inhibition above about 28%
GPR7 antagonist: GPR7 receptor antagonists, primary screen, cell-based, fluorescence, single concentration | AID 1861, 2009 | GPR7-expressing cells, fluorescence antagonist assay | 290,000 compounds, 1.1% hits | inhibition, % at 4.4 µM; in the data active means inhibition above about 16%, passing the limit was not always enough;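 further: cells stimulated with the agonist NPW; 0% = agonist with vehicle and 100% = vehicle without agonist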
Target sequence (P48145 whole entry, looked up): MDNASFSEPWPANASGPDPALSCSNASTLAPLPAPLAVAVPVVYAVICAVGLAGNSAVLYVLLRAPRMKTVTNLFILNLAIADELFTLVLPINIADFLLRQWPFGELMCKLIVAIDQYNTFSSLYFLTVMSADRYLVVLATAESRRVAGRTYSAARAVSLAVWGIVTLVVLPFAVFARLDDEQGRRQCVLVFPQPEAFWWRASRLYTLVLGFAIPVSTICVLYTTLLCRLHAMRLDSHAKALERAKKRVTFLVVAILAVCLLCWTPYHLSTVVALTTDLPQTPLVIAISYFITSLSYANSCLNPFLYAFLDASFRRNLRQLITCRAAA
ZTA DNA inh: counter-screen for EBNA-1 inhibitors: inhibitors of Epstein-Barr virus ZTA; ZTA-DNA binding, fluorescence polarization; inhibition, % at 11 µM; 320,000 compounds, 0.15% hits; in the data active means inhibition above about 33%
ZTA inh confirm: EBV Zta binding to ZRE DNA, inhibitors, confirmation, biochemical, fluorescence polarization, triplicate. shares compounds with ZTA DNA inh. inhibition, % at 11.1 µM. 320 compounds, 30% hits. AID 2361, 2010;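 active means mean inhibition across triplicate runs above the hit threshold derived for the original primary screen, cut at about 33% in these data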;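 further: 0% = Zta with DMSO and 100% = wells lacking Zta protein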
EBNA-1 counter: EBNA-1 DNA-binding inhibition, counter-screen for ZTA inhibitor project, biochemical, fluorescence polarization. inhibition, % at 14.8 µM. shares compounds with ZTA DNA inh. 320 tested, under 10 active; call rule not given here
Numbers without * were called inactive; · = no result shown; + = active, no number.

SMILES	EBV gp42 block	core dimer inh	NS3 helicase inh	EBNA-1 inhibitor	GPR7 antagonist	ZTA DNA inh	ZTA inh confirm	EBNA-1 counter
Cc1cc2c(cc1C)C(c1ccccc1Br)CC(=O)N2 (centres undefined)	-10	14	-3	4	-15	33*	-5	-6
COc1ccc2cc3c(N)nn(C(=O)Cc4ccccc4OC)c3nc2c1	10	4	7	6	-13	16	·	·
CC(C)=CCc1c2c(c3occ(-c4ccc(O)cc4)c(=O)c3c1O)C=CC(C)(C)O2	-5	5	18	2	-17	35*	9	2
COC(=O)c1ccc(CNC(=O)CNC(=O)c2sc3ccccc3c2Cl)cc1	·	9	·	6	·	83*	70*	16
CCc1ccc(NC(=O)c2ccc3c(=O)n4c(nc3c2)CCCCC4)cc1	-2	1	5	-8	-11	-4	·	·
CCOC(=O)C1(Cc2ccccc2)CCN(Cc2cccn2-c2nccs2)CC1	-3	6	-11	-1	18	34*	-13	-8
CCN1CCN(Cc2ccc(NC(=O)c3cc(NC(=O)c4cc5cccc(OC)c5o4)cc(OC)c3)cc2C(F)(F)F)CC1	-3	0	·	6	·	37*	9	-6
COc1cccc2c1C(=O)c1c(O)c3c(c(O)c1C2=O)C[C@@](O)(C(=O)CO)C[C@@H]3O[C@H]1C[C@H](N)[C@H](O)[C@H](C)O1	+	-15	8	25	5	78*	98*	-8
C=CCNC(=O)c1c(Cl)cnn1-c1ccc(C)cc1	-5	-1	4	1	-5	4	·	·
Nc1c(C(=O)NCc2ccc(F)cc2)c2nc3ccccc3nc2n1CCCN1CCOCC1	16	-1	-20	7	9	66*	11	1
COC(=O)C1=C(CS(=O)(=O)c2ccc(OC)cc2)NC(=O)NC1c1ccccc1 (centres undefined)	·	-9	11	-7	18	-10	·	·
CCc1ccc(C(C)NC(=O)c2ccncc2)cc1 (centres undefined)	·	-3	-3	-6	-2	114*	-7	5
O=C(O)C1Nc2c(C(F)(F)F)ccc(Cl)c2C2C=CCC12 (centres undefined)	·	2	16	6	12	-3	·	·
Cn1c(=O)[nH]c2c(Cl)nccc21	-10	-1	-2	-9	-11	-5	·	·
O=C(CCN1C(=O)/C(=C\c2ccco2)SC1=S)Nc1ccc(C(=O)O)c(O)c1	·	4	26	-1	3	44*	9	7
C#CCOCCOCCOCCNc1nc(N2CCN(C(=O)CCCCCCCCCCNC(=O)Cn3cc(CCCCCN)nn3)CC2)nc(N2CCN(C(=O)CCCCCCCCCCNC(=O)Cn3cc(CCCCCN)nn3)CC2)n1	·	-8	·	0	·	49*	38*	-7
CCOC1(OCC)N=C(N)C2(C#N)C(c3cccc(C)c3)C12C#N (centres undefined)	5	7	-7	5	-2	67*	-6	-8
S=C(NCC1CCCO1)N1CCN(c2nc(-c3ccccc3)cs2)CC1 (centres undefined)	-26	-3	-10	-5	-3	8	·	·
CC1CCC(NC(=O)c2ccc(/C=C3\Oc4ccccc4N(C)C3=O)cc2)CC1 (centres undefined)	-8	·	-2	·	-7	·	·	·
C#CCOCCOCCOCCNc1nc(N2CCN(C(=O)CCCCCCCCCCNC(=O)Cn3cc(CCCCCN)nn3)CC2)nc(N2CCN(C(=O)CCCCCCCCCCNC(=O)[C@@H](CCC(=O)O)n3cc(CCCCCN)nn3)CC2)n1	·	-7	·	4	·	61*	3	-7
CCOc1cc(/C=C\c2[nH]c(=O)[nH]c(=O)c2[N+](=O)[O-])ccc1OC(C)CC (centres undefined)	-10	12	5	9	-4	39*	43*	-2
Cc1cc(Cl)ccc1NC(=S)NCCc1ccc(S(N)(=O)=O)cc1	·	-4	·	7	·	2	·	·
C#CCOCCOCCOCCNc1nc(N2CCN(C(=O)CCCCCCCCCCNC(=O)Cn3cc(CCCCCN)nn3)CC2)nc(N2CCN(C(=O)CCCCCCCCCCNC(=O)[C@@H](CCSC)n3cc(CCO)nn3)CC2)n1	·	-6	·	8	·	80*	24	0
O=C(COC(=O)C12CC3CC(CC(C3)C1)C2)Nc1ccccc1F	-6	9	7	-5	-13	-1	·	·
COc1cc(NC(=O)C2=C(N3CCOCC3)/C(=C\c3ccc(N(C)C)cc3)CCC2)cc(OC)c1OC	-47	7	4	5	-10	100*	-5	-3
SMILES	EBV gp42 block	core dimer inh	NS3 helicase inh	EBNA-1 inhibitor	GPR7 antagonist	ZTA DNA inh	ZTA inh confirm	EBNA-1 counter
COc1ccc(Br)c(OC)c1C(=O)NC(=O)Nc1nc(C)cc(C)n1	-10	-2	2	-10	-4	0	·	·
Cc1cc(C)nc(NC(=O)NS(=O)(=O)Nc2ccc(Br)cn2)n1	-1	1	-3	15	6	33*	-6	-3
Cc1ccc(S(=O)(=O)/N=C2/C=C(Sc3ncn[nH]3)C(=O)c3ccccc32)cc1	5	-11	2	0	-17	41*	75*	-10
CC(=O)c1cccc(NC(=O)NNC(=O)c2ccc3ccccc3c2)c1	·	6	-1	10	-14	76*	-10	-5
Cc1nnc(NC(=O)c2ccccc2NC(=O)c2ccccc2)s1	-9	-1	-1	-9	-5	5	·	·
Oc1ccccc1/C=N/NC(=S)NC1CC2C=CC1C2 (centres undefined)	-2	-2	27	4	-19	-11	·	·
Cc1ccc(NC2=NCC(=O)N2Cc2cccs2)cc1C	-7	-2	-16	-6	-15	-11	·	·
c1ccc(-n2ncc3c(N4CCN(c5ccccn5)CC4)nc(N4CCCCCC4)nc32)cc1	-9	0	22	6	-14	40*	1	-5
O=C(CCc1ccccc1)NNC(=O)Cc1ccccc1	-6	1	3	-1	1	12	·	·
